Calls of active or inactive are those of the source. No cut-off for these calls is given here.
Legend:
Mus musculus [1] = assay: Ratio of ED50 for acetic acid-induced writhing in po dosed mouse to ED50 for acetic acid-induced writhing in sc dosed mouse; format: functional
Procedure, shortened: (§1)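 Male mice (5 weeks old) received test compound sc into the rostral back or po, 15 min before ip 0.6% aqueous acetic acid (0.1 mL/10 g). Writhes were counted over 10 min, starting 10 min after the acid. […] The po/sc ED50 ratio was calculated.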

[2] = biological target: Delta-type opioid receptor (Mus musculus) (UniProt P32300); assay: Equilibrium constant, ratio of IC50 for delta opioid receptor in ddy mouse vas deferens in presence of 10 nM Naltrindole to IC50 for delta opioid receptor in ddy mouse vas deferens
Procedure, shortened: (§2)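 Electrically stimulated ddY mouse vas deferens was held in Krebs-Henseleit at 37 °C under 95% O2/5% CO2. Tissue was preincubated 20 min with antagonist before the test agonist: naloxone 30 nM (μ), NTI 10 nM (δ), or nor-BNI 10 nM (κ). IC50s were compared with and without antagonist. Ke = [antagonist]/(IC50 ratio − 1).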

[3] = biological target: Kappa-type opioid receptor (Mus musculus) (UniProt P33534); assay: Equilibrium constant, ratio of IC50 for kappa opioid receptor in ddy mouse vas deferens in presence of 10 nM nor-BNI to IC50 for kappa opioid receptor in ddy mouse vas deferens; procedure, shortened: as §2
[4] = biological target: Kappa-type opioid receptor (Mus musculus, UniProt P33534); assay: Agonist activity at kappa opioid receptor in ddy mouse vas deferens assessed as inhibition of electric stimulation-induced contraction; format: functional, tissue-based
Mus musculus [5] = assay: Antinociceptive activity in po dosed mouse assessed as inhibition of acetic acid-induced writhing administered 15 mins before acetic acid challenge; format: functional; procedure, shortened: as §1
[6] = biological target: Mu-type opioid receptor (Mus musculus) (UniProt P42866); assay: Equilibrium constant, ratio of IC50 for mu opioid receptor in ddy mouse vas deferens in presence of 30 nM naloxone to IC50 for mu opioid receptor in ddy mouse vas deferens; procedure, shortened: as §2
Mus musculus [7] = assay: Inhibition of acetic acid-induced writhing in sc dosed mouse up to 180 mins administered 15 mins before acetic acid challenge; format: functional, organism-based
Mus musculus [8] = assay: Antinociceptive activity in sc dosed mouse assessed as inhibition of acetic acid-induced writhing administered 15 mins before acetic acid challenge; format: functional; procedure, shortened: as §1
Mus musculus [9] = assay: Antinociceptive activity in mouse assessed as inhibition of acetic acid-induced writhing at 10 mg/kg, sc administered 15 mins before acetic acid challenge; format: functional; settings: route subcutaneous; procedure, shortened: as §1

SMILES: CN(C(=O)Cc1ccc(Cl)c(Cl)c1)[C@H]1CC[C@@]2(O)[C@H]3Cc4ccc(O)c5c4[C@@]2(CCN3CC2CC2)[C@H]1O5
- Ratio ED50 (Mus musculus [1]): 48
- Ke [2]: 17.1 nM
- Ke [3]: 0.55 nM
- IC50 [4]: 0.4 nM
- ED50 (Mus musculus [5]): 0.83 mg/kg
- Ke [6]: 53 nM

SMILES: CN(C(=O)/C=C/c1cccc([N+](=O)[O-])c1)[C@@H]1CC[C@@]2(O)[C@H]3Cc4ccc(O)c5c4[C@@]2(CCN3CC2CC2)[C@H]1O5
- Ratio ED50 (Mus musculus [1]): 12.9
- Ke [2]: 89 nM
- Ke [3]: 1.4 nM
- IC50 [4]: 0.23 nM
- ED50 (Mus musculus [5]): 0.22 mg/kg
- Ke [6]: 185 nM

SMILES: CN(C(=O)/C=C/c1cccc(F)c1)[C@@H]1CC[C@@]2(O)[C@H]3Cc4ccc(O)c5c4[C@@]2(CCN3CC2CC2)[C@H]1O5
- Ratio ED50 (Mus musculus [1]): 3.7
- Activity (Mus musculus [7]): Active
- Ke [2]: 276 nM
- Ke [3]: 2.37 nM
- IC50 [4]: 1.6 nM
- ED50 (Mus musculus [5]): 0.007 mg/kg

SMILES: CN(C(=O)/C=C/c1cccs1)[C@@H]1CC[C@@]2(O)[C@H]3Cc4ccc(O)c5c4[C@@]2(CCN3CC2CC2)[C@H]1O5
- Ratio ED50 (Mus musculus [1]): 9.6
- ED50 (Mus musculus [8]): 0.0027 mg/kg
- Activity (Mus musculus [7]): Active
- Ke [2]: 89.6 nM
- Ke [3]: 0.28 nM
- IC50 [4]: 0.1 nM
- ED50 (Mus musculus [5]): 0.026 mg/kg

SMILES: CN(C(=O)/C=C/c1ccoc1)[C@@H]1CC[C@@]2(O)[C@H]3Cc4ccc(O)c5c4[C@@]2(CCN3CCc2ccccc2)[C@H]1O5
- ED50 (Mus musculus [8]): 1.03 mg/kg

SMILES: COc1cccc(/C=C/C(=O)N(C)[C@@H]2CC[C@@]3(O)[C@H]4Cc5ccc(O)c6c5[C@@]3(CCN4CC3CC3)[C@H]2O6)c1
- Ratio ED50 (Mus musculus [1]): 4.4
- ED50 (Mus musculus [8]): 0.0011 mg/kg
- Activity (Mus musculus [7]): Active
- Ke [2]: 96.4 nM
- Ke [3]: 1.6 nM
- IC50 [4]: 0.75 nM
- ED50 (Mus musculus [5]): 0.0048 mg/kg
- Ke [6]: 60.9 nM

SMILES: CCCCCCN[C@@H]1CC[C@@]2(O)[C@H]3Cc4ccc(O)c5c4[C@@]2(CCN3CC2CC2)[C@H]1O5
- Ke [3]: 0.3 nM
- IC50 [4]: 2 nM
- Ke [6]: 14 nM

SMILES: O=C(/C=C/c1ccoc1)N[C@@H]1CC[C@@]2(O)[C@H]3Cc4ccc(O)c5c4[C@@]2(CCN3CC2CC2)[C@H]1O5
- ED50 (Mus musculus [8]): 0.95 mg/kg
- Ke [2]: 8100 nM
- Ke [3]: 0.44 nM
- IC50 [4]: 0.869 nM

SMILES: CN(C(=O)/C=C/c1ccsc1)[C@@H]1CC[C@@]2(O)[C@H]3Cc4ccc(O)c5c4[C@@]2(CCN3CC2CC2)[C@H]1O5
- Ratio ED50 (Mus musculus [1]): 9.5
- Activity (Mus musculus [7]): Active
- Ke [3]: 1.71 nM
- IC50 [4]: 0.1 nM
- ED50 (Mus musculus [5]): 0.04 mg/kg

SMILES: CN(C(=O)/C=C/c1ccoc1)[C@@H]1CC[C@H]2[C@H]3Cc4ccc(O)c5c4[C@@]2(CCN3CC2CC2)[C@H]1O5
- ED50 (Mus musculus [8]): 0.02 mg/kg
- Ke [2]: 1.31 nM
- Ke [3]: 0.07 nM
- IC50 [4]: 0.035 nM
- Ke [6]: 8.04 nM

SMILES: CCCCCC(=O)N[C@@H]1CC[C@@]2(O)[C@H]3Cc4ccc(O)c5c4[C@@]2(CCN3CC2CC2)[C@H]1O5
- Ke [2]: 2.3 nM
- Ke [3]: 0.26 nM
- inhibition in vivo at 10 mg/kg (Mus musculus [9]): 25%
- IC50 [4]: 25 nM
- Ke [6]: 4.4 nM

SMILES: CN(C(=O)/C=C/c1ccoc1)[C@@H]1CC[C@@]2(O)[C@H]3Cc4cccc5c4[C@@]2(CCN3CC2CC2)[C@H]1O5
- Ke [2]: 8.4 nM
- Ke [3]: 0.07 nM
- IC50 [4]: 27.2 nM
- Ke [6]: 12 nM

SMILES: CN(C(=O)/C=C/c1ccoc1)[C@H]1CC[C@@]2(O)[C@H]3Cc4ccc(O)c5c4[C@@]2(CCN3CC2CC2)[C@H]1O5
- ED50 (Mus musculus [5]): 0.13 mg/kg

SMILES: CN(C(=O)CCc1ccccc1)[C@@H]1CC[C@@]2(O)[C@H]3Cc4ccc(O)c5c4[C@@]2(CCN3CC2CC2)[C@H]1O5
- Ratio ED50 (Mus musculus [1]): 7.3
- Ke [2]: 188 nM
- Ke [3]: 0.008 nM
- IC50 [4]: 0.019 nM
- ED50 (Mus musculus [5]): 0.29 mg/kg

SMILES: CN(C(=O)/C=C/c1ccccc1)[C@@H]1CC[C@@]2(O)[C@H]3Cc4ccc(O)c5c4[C@@]2(CCN3CC2CC2)[C@H]1O5
- Ratio ED50 (Mus musculus [1]): 5.5
- ED50 (Mus musculus [8]): 0.002 mg/kg
- Activity (Mus musculus [7]): Active
- Ke [2]: 263 nM
- Ke [3]: 0.861 nM
- IC50 [4]: 0.166 nM
- ED50 (Mus musculus [5]): 0.011 mg/kg
- Ke [6]: 922 nM

SMILES: Cc1cccc(/C=C/C(=O)N(C)[C@@H]2CC[C@@]3(O)[C@H]4Cc5ccc(O)c6c5[C@@]3(CCN4CC3CC3)[C@H]2O6)c1
- Ratio ED50 (Mus musculus [1]): 9.7
- Activity (Mus musculus [7]): Active
- Ke [2]: 64.5 nM
- Ke [3]: 1.95 nM
- IC50 [4]: 0.32 nM
- ED50 (Mus musculus [5]): 0.064 mg/kg
- Ke [6]: 1780 nM
